Data: ChEMBL document CHEMBL3046880, “Syntheses and herbicidal activities of novel triazolinone derivatives” (J Agric Food Chem, 2008)

What was measured:
Type in all cases: functional
Chenopodium album = assay: Herbicidal activity against Chenopodium album assessed as growth inhibition at 150 g of active ingredient/ha administered using post-emergence treatment measured 15 days post treatment protocol under greenhouse conditions
Summary of the method: (§1)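 Test agents were formulated as 100 g/L emulsified concentrates (DMF solvent, TW-80 emulsifier), diluted with water and sprayed postemergence on pot-grown weeds. Seeds were sown 1-3 cm deep in clay soil (pH 6.5, 1.6% organic matter, 37.3% clay, CEC […]) and grown at 15–30 °C in a greenhouse. Dicots were treated at the two-leaf stage. Untreated and DMF-treated plants served as controls. Activity was scored visually 15 days after treatment.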

Brassica juncea = assay: Herbicidal activity against Brassica juncea assessed as growth inhibition at 150 g of active ingredient/ha administered using post-emergence treatment measured 15 days post treatment protocol under greenhouse conditions; summary of the method: as §1
Digitaria sanguinalis = assay: Herbicidal activity against Digitaria sanguinalis (hairy crabgrass) assessed as growth inhibition at 150 g of active ingredient/ha administered using post-emergence treatment measured 15 days post treatment protocol under greenhouse conditions; summary of the method: as §1
Echinochloa crus-galli = assay: Herbicidal activity against Echinochloa crus-galli (barnyard grass) assessed as growth inhibition at 150 g of active ingredient/ha administered using post-emergence treatment measured 15 days post treatment protocol under greenhouse conditions; summary of the method: as §1
Setaria viridis = assay: Herbicidal activity against Setaria viridis (green foxtail) assessed as growth inhibition at 150 g of active ingredient/ha administered using post-emergence treatment measured 15 days post treatment protocol under greenhouse conditions; summary of the method: as §1
Amaranthus retroflexus = assay: Herbicidal activity against Amaranthus retroflexus assessed as growth inhibition at 150 g of active ingredient/ha administered using post-emergence treatment measured 15 days post treatment protocol under greenhouse conditions; summary of the method: as §1

| SMILES | growth inhibition (GI) (Chenopodium album) [%] | growth inhibition (GI) (Brassica juncea) [%] | growth inhibition (GI) (Digitaria sanguinalis) [%] | growth inhibition (GI) (Echinochloa crus-galli) [%] | growth inhibition (GI) (Setaria viridis) [%] | growth inhibition (GI) (Amaranthus retroflexus) [%] |
| --- | --- | --- | --- | --- | --- | --- |
| Cc1nn(-c2cc(N3C(=O)c4ccccc4C3=O)c(Br)cc2F)c(=O)n1C(F)F | >80 | >80 | >80 | 50 | >80 | 100 |
| Cc1nn(-c2cc(N3C(=O)c4ccccc4C3=O)c(Cl)cc2Cl)c(=O)n1C(F)F | 100 | <50 | 50 | 50 | 50 | 100 |
| Cc1nn(-c2cc(N3C(=O)c4ccccc4C3=O)c(F)cc2Br)c(=O)n1C(F)F | <50 | <50 | <50 | <50 | <50 | <50 |
| Cc1nn(-c2cc(N3C(=O)c4ccccc4C3=O)ccc2Cl)c(=O)n1C(F)F | <50 | <50 | <50 | <50 | <50 | <50 |
| Cc1nn(-c2cc(N3C(=O)C4=C(CCCC4)C3=O)c(Br)cc2F)c(=O)n1C(F)F | 100 | <50 | 50 | 50 | 50 | 100 |
| Cc1nn(-c2cc(N3C(=O)C4=C(CCCC4)C3=O)c(Cl)cc2Cl)c(=O)n1C(F)F | 100 | <50 | 50 | 50 | 50 | 100 |
| Cc1nn(-c2cc(N3C(=O)C4=C(CCCC4)C3=O)c(F)cc2Br)c(=O)n1C(F)F | <50 | 50 | <50 | <50 | <50 | 50 |
| Cc1nn(-c2cc(N3C(=O)C4=C(CCCC4)C3=O)ccc2Cl)c(=O)n1C(F)F | <50 | <50 | <50 | <50 | <50 | <50 |
| Cc1nn(-c2cc(N3C(=O)C4CCCCC4C3=O)c(Br)cc2F)c(=O)n1C(F)F (stereo not given) | 100 | 50 | 50 | 50 | 50 | 100 |
| Cc1nn(-c2cc(N3C(=O)C4CCCCC4C3=O)c(Cl)cc2Cl)c(=O)n1C(F)F (stereo not given) | >80 | <50 | <50 | <50 | <50 | 100 |
| Cc1nn(-c2cc(N3C(=O)C4CCCCC4C3=O)c(F)cc2Br)c(=O)n1C(F)F (stereo not given) | 50 | 50 | <50 | <50 | <50 | <50 |
| Cc1nn(-c2cc(N3C(=O)C4CCCCC4C3=O)ccc2Cl)c(=O)n1C(F)F (stereo not given) | <50 | <50 | <50 | <50 | <50 | <50 |
| Cc1nn(-c2cc(NC(=O)Nc3ccccc3)ccc2Cl)c(=O)n1C(F)F | <50 | <50 | <50 | <50 | <50 | <50 |
| Cc1nn(-c2cc(NC(=O)Nc3ccc(Cl)cc3)ccc2Cl)c(=O)n1C(F)F | <50 | <50 | <50 | <50 | <50 | <50 |
| Cc1nn(-c2cc(NC(=O)Nc3ccccc3)c(Br)cc2F)c(=O)n1C(F)F | <50 | <50 | <50 | <50 | <50 | <50 |
| Cc1nn(-c2cc(NC(=O)Nc3ccc(Cl)cc3)c(Br)cc2F)c(=O)n1C(F)F | <50 | <50 | <50 | <50 | <50 | <50 |
| Cc1nn(-c2cc(NC(=O)Nc3ccccc3)c(F)cc2Br)c(=O)n1C(F)F | <50 | <50 | <50 | <50 | <50 | <50 |
| Cc1nn(-c2cc(NC(=O)Nc3ccc(Cl)cc3)c(F)cc2Br)c(=O)n1C(F)F | <50 | <50 | <50 | <50 | <50 | <50 |
| Cc1nn(-c2cc(NC(=O)Nc3ccccc3)c(Cl)cc2Cl)c(=O)n1C(F)F | <50 | <50 | <50 | <50 | <50 | <50 |
| Cc1nn(-c2cc(NC(=O)Nc3ccc(Cl)cc3)c(Cl)cc2Cl)c(=O)n1C(F)F | <50 | <50 | <50 | <50 | <50 | <50 |
